Data taken from ChEMBL document CHEMBL2146410, “Novel N-Substituted Benzimidazolones as Potent, Selective, CNS-Penetrant, and Orally Active M1 mAChR Agonists” (ACS Med Chem Lett, 2010).
pEC50, pIC50, pKi: −log10 of the molar value. Active and inactive are the calls of the source. The calls are words filed in the database; no cut-off is given here.

Assays:
[1] = molecular target: T1, Muscarinic acetylcholine receptor M3 (Homo sapiens, UniProt P20309); assay: Agonist activity at human muscarinic M3 receptor expressed in CHO cells assessed as intracellular calcium mobilization after 10 to 15 mins by FLIPR assay; format: functional, cell-based
Target sequence in this assay (P20309 whole entry): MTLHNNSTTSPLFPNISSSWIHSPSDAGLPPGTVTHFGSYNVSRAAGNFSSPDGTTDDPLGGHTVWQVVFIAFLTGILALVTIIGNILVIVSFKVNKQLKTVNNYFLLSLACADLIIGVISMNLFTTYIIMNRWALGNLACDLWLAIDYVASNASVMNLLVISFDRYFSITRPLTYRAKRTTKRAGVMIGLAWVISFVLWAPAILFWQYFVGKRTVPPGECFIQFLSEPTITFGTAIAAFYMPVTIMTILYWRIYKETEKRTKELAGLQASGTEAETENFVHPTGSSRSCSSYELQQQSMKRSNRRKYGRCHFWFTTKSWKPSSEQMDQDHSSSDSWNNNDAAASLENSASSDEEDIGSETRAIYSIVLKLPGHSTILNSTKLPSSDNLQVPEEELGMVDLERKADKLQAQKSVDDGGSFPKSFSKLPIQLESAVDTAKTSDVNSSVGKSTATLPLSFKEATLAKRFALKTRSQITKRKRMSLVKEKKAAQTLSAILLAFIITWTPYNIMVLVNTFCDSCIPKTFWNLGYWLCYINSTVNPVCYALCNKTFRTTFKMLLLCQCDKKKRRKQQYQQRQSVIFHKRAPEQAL

[2] = molecular target: T2, Muscarinic acetylcholine receptor M2 (Homo sapiens) (UniProt P08172); assay: Intrinsic activity at human muscarinic M2 receptor expressed in CHO cells coexpressing Galpha16 subunit assessed as intracellular calcium mobilization after 10 to 15 mins by FLIPR assay; format: functional, cell-based
T2 sequence (whole entry): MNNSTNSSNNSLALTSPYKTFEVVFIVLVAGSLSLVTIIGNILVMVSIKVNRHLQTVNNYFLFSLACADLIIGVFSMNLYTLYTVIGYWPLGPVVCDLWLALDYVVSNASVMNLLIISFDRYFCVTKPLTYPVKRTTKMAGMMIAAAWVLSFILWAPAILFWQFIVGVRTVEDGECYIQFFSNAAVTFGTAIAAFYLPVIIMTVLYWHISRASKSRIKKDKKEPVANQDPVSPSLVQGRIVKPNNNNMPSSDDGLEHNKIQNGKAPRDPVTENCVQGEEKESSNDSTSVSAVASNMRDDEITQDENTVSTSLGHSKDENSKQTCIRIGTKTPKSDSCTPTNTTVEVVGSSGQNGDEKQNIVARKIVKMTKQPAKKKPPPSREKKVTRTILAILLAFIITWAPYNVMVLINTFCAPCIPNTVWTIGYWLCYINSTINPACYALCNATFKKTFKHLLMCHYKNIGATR

[3] = molecular target: T3, Muscarinic acetylcholine receptor M5 (Homo sapiens, UniProt P08912); assay: Agonist activity at human muscarinic M5 receptor expressed in CHO cells assessed as intracellular calcium mobilization after 10 to 15 mins by FLIPR assay; format: functional, cell-based
T3 sequence (P08912 whole entry): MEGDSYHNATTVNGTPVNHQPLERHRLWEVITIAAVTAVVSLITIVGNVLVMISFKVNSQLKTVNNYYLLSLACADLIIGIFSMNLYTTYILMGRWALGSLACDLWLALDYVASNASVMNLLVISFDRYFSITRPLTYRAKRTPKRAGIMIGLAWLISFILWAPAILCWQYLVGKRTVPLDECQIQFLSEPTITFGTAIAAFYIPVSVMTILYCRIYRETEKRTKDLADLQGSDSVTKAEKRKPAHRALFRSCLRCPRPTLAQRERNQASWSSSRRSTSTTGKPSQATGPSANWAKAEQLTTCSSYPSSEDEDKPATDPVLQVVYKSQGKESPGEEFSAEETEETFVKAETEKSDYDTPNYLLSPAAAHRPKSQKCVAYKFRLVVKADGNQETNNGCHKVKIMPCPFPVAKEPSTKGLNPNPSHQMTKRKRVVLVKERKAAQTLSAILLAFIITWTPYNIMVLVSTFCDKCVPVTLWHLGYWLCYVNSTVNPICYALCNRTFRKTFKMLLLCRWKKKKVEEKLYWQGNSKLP

[4] = Half life in rat at 1 mg/kg, iv; format: ADME, organism-based; parameters: dose 1 mg/kg, route intravenous; conditions: in vivo
[5] = Blood clearance in rat at 1 mg/kg, iv; format: ADME, organism-based; parameters: dose 1 mg/kg, route intravenous
Liver microsomes = assay: Intrinsic clearance in human liver microsomes; format: ADME, Microsome
[6] = molecular target: T4, Muscarinic acetylcholine receptor M1 (Homo sapiens) (UniProt P11229); assay: Intrinsic activity at human muscarinic M1 receptor expressed in CHO cells assessed as intracellular calcium mobilization after 10 to 15 mins by FLIPR assay; format: functional, cell-based
T4 sequence (whole entry): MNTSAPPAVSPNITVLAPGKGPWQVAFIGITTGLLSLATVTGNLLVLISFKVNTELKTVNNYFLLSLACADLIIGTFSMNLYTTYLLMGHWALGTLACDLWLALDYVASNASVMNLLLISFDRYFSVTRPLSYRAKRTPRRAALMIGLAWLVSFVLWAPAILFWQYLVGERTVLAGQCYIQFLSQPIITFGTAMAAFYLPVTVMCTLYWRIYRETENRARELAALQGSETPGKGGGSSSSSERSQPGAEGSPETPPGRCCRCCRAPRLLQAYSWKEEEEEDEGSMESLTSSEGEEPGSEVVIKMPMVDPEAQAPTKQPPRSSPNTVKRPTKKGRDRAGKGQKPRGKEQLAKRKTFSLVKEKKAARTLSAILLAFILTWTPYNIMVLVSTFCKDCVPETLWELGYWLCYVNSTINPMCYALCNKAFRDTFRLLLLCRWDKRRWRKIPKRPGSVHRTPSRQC
How it was run: (§1)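 Human M1 mAChR stably expressed in CHO cells; agonist-induced intracellular Ca2+ mobilization read by fluorometric imaging plate reader (FLIPR).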

[7] = molecular target: T5, Muscarinic acetylcholine receptor M4 (Homo sapiens) (UniProt P08173); assay: Intrinsic activity at human muscarinic M4 receptor expressed in CHO cells coexpressing Galpha16 subunit assessed as intracellular calcium mobilization after 10 to 15 mins by FLIPR assay; format: functional, cell-based
T5 sequence (whole entry): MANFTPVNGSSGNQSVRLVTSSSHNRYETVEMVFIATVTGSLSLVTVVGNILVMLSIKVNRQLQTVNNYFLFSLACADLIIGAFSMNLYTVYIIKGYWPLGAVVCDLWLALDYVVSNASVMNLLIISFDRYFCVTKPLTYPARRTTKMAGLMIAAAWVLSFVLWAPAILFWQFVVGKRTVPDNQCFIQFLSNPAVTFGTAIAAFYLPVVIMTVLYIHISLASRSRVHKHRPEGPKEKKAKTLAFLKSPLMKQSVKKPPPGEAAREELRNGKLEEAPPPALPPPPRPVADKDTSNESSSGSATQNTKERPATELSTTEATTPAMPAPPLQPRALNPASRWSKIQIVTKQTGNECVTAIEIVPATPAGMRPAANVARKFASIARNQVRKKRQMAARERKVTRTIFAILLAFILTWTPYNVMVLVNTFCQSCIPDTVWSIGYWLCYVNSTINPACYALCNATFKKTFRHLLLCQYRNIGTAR

[8] = Ratio of drug level in brain to blood in rat at 3 mg/kg, po; format: ADME, organism-based; parameters: dose 3 mg/kg, route oral
Rattus norvegicus [9] = assay: Antidementia activity against scopolamine-induced amnesia in Wistar rat assessed as improvement in recall latency to transfer from bright to dark compartment administered orally 2 hrs before scopolamine challenge measured after 24 hrs post training by passive avoidance test; format: functional, organism-based
How it was run: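 Rat passive avoidance task with scopolamine (0.8 mg/kg) given to induce amnesia. Test agent dosed orally at 1, 3 and 10 mg/kg. Groups compared with vehicle-treated controls and with scopolamine alone.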

Rattus norvegicus [10] = assay: Increase in neuronal firing rate in Sprague-Dawley rat hippocampal CA1 region at 0.3 mg/kg, iv; format: functional, organism-based; parameters: dose 0.3 mg/kg
How it was run: (§2)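 Rat hippocampal CA1 neuronal cell firing rate recorded after iv dosing at 0.3 or 1 mg/kg. Where used, scopolamine was given at 3 mg/kg ip […] before the iv dose. Statistics by repeated measures ANOVA.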

[11] = molecular target: T1, Muscarinic acetylcholine receptor M3; assay: Intrinsic activity at human muscarinic M3 receptor expressed in CHO cells assessed as intracellular calcium mobilization after 10 to 15 mins by FLIPR assay; format: functional, cell-based
Target sequence in this assay (P20309 whole entry, looked up): as the sequence (P20309 whole entry) above

Rattus norvegicus [12] = assay: Increase in neuronal firing rate in Sprague-Dawley rat hippocampal CA1 region at 1 mg/kg, iv; format: functional; how it was run: as §2
[13] = molecular target: Voltage-gated inwardly rectifying potassium channel KCNH2 (Homo sapiens, UniProt Q12809); assay: Binding affinity to human ERG
Sequence of Voltage-gated inwardly rectifying potassium channel KCNH2 (Q12809 whole entry): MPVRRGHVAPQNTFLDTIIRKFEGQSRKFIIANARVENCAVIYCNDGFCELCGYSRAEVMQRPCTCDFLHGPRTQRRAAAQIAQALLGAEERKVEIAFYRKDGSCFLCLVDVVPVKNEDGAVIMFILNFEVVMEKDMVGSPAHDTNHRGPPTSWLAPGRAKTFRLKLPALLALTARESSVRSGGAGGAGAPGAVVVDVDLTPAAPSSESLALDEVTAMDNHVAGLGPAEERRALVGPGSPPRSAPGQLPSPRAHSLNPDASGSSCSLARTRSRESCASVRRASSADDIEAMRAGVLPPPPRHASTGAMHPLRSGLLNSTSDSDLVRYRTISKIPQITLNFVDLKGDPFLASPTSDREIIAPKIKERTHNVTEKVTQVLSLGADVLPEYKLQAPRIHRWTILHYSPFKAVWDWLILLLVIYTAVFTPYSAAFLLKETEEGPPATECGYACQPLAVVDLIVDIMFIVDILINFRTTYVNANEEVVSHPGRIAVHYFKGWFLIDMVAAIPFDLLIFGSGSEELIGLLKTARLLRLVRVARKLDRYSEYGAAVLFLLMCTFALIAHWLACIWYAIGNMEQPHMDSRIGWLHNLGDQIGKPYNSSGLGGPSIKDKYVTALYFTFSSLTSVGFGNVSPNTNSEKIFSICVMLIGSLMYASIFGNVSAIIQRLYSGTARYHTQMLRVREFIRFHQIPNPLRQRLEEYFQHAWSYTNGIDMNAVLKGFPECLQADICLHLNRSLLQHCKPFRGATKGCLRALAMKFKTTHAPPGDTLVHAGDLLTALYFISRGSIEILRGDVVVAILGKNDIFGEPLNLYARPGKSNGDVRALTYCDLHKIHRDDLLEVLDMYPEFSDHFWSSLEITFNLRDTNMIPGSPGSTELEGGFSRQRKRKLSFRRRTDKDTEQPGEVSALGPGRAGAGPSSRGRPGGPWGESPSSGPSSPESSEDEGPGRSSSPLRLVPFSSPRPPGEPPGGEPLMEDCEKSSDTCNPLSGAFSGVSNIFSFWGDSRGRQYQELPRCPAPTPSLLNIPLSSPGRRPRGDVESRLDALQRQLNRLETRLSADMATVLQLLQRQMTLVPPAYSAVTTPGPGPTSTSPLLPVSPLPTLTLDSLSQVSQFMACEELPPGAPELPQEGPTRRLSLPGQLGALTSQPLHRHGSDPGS

Rattus norvegicus [14] = assay: Increase in neuronal firing rate in Sprague-Dawley rat hippocampal CA1 region at 1 mg/kg, iv pretreated with 3 mg/kg, ip mAChR antagonist scopolamine for 10 mins; format: functional, organism-based
[15] = molecular target: T6, Muscarinic acetylcholine receptor M4 (Homo sapiens, UniProt P08173); assay: Agonist activity at human muscarinic M4 receptor expressed in CHO cells coexpressing Galpha16 subunit assessed as intracellular calcium mobilization after 10 to 15 mins by FLIPR assay; format: functional, cell-based
T6 sequence (P08173 whole entry): T5 sequence (whole entry)

[16] = Half life in rat at 3 mg/kg, po; format: ADME, organism-based; parameters: dose 3 mg/kg, route oral; conditions: in vivo
[17] = molecular target: T7, Muscarinic acetylcholine receptor M1 (Homo sapiens, UniProt P11229); assay: Agonist activity at human muscarinic M1 receptor expressed in CHO cells assessed as intracellular calcium mobilization after 10 to 15 mins by FLIPR assay; format: functional, cell-based; how it was run: as §1
T7 sequence (P11229 whole entry): T4 sequence (whole entry)

[18] = molecular target: T8, Muscarinic acetylcholine receptor M2 (Homo sapiens, UniProt P08172); assay: Agonist activity at human muscarinic M2 receptor expressed in CHO cells coexpressing Galpha16 subunit assessed as intracellular calcium mobilization after 10 to 15 mins by FLIPR assay; format: functional, cell-based
T8 sequence (P08172 whole entry): T2 sequence (whole entry)

[19] = molecular target: 5-hydroxytryptamine receptor 2A (Homo sapiens, UniProt P28223); assay: Binding affinity to 5HT2A receptor
Sequence of 5-hydroxytryptamine receptor 2A (P28223 whole entry): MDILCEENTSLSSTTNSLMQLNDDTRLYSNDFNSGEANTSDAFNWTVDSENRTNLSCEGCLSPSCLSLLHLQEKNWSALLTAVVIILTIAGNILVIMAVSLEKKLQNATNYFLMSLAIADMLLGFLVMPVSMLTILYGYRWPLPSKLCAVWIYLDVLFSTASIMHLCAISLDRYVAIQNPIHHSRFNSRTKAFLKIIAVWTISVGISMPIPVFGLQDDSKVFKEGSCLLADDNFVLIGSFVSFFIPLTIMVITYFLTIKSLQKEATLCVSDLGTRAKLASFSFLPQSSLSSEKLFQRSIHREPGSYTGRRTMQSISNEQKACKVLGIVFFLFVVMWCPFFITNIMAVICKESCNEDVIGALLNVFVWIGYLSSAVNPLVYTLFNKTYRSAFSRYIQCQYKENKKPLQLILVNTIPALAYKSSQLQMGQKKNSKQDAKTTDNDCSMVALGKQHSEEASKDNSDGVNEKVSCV

D(2) dopamine receptor = D(2) dopamine receptor (Homo sapiens, UniProt P14416); assay: Binding affinity to dopamine D2 receptor
Sequence of D(2) dopamine receptor (P14416 whole entry): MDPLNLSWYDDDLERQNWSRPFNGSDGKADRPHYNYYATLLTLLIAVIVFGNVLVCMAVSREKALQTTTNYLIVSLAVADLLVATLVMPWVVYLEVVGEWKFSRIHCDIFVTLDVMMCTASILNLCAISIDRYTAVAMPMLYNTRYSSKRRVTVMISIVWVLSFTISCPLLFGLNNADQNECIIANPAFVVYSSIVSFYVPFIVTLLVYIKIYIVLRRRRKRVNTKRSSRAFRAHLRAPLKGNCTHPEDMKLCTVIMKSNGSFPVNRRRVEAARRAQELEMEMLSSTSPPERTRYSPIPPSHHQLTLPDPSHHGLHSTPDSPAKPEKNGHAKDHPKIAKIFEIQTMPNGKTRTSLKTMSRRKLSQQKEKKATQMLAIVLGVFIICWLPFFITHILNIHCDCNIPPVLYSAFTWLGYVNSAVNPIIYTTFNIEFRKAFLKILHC

[20] = molecular target: T9, 5-hydroxytryptamine receptor 1A (Homo sapiens, UniProt P08908); assay: Activity at 5HT1A receptor
T9 sequence (P08908 whole entry): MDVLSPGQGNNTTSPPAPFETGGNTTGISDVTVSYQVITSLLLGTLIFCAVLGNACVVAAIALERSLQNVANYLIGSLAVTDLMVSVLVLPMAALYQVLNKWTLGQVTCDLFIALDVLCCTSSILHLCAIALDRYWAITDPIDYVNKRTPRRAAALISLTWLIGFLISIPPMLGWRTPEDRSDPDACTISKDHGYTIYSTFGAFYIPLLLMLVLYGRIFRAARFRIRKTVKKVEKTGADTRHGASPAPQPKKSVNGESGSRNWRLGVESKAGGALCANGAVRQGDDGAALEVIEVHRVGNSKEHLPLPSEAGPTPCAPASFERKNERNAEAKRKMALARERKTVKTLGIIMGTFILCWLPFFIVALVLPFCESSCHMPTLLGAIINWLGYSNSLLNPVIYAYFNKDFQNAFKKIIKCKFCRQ

D(3) dopamine receptor = D(3) dopamine receptor (Homo sapiens, UniProt P35462); assay: Binding affinity to dopamine D3 receptor
Sequence of D(3) dopamine receptor (P35462 whole entry): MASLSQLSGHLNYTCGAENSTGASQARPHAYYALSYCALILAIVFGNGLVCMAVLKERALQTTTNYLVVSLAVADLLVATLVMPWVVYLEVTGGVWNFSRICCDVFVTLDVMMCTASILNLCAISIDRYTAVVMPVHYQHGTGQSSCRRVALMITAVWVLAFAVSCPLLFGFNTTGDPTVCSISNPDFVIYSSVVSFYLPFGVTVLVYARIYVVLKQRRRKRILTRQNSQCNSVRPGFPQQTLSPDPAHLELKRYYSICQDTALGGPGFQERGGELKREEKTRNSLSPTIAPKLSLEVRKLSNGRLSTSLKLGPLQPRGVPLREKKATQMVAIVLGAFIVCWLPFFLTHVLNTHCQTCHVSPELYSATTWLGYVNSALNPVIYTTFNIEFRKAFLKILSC

SMILES | pEC50 [1] | Intrinsic activity [2] [%] | Intrinsic activity [6] [%] | Intrinsic activity [7] [%] | Kp [8] | Intrinsic activity [11] [%] | pIC50 [13] | pEC50 [15] | pEC50 [17] | pEC50 [18] | also measured
O=c1[nH]c2ccccc2n1C1CCN(C2CCOCC2)CC1 | < 5.00 | 88 | 101 | 77 |  |  |  |  |  |  | pEC50 [3]: < 5.00; half-life [4]: 0.5 h; clearance [5]: 68 mL/min/kg; CLH (Liver microsomes): 0.5 mL/min/g
Cc1cc2c(cc1F)[nH]c(=O)n2C1CCN(C2CCOCC2)CC1 |  | 71 | 94 | 71 | 0.6 | 58 | 4.90 | 6.30 |  |  | Activity (Rattus norvegicus [9]): Dose-dependent effect; Activity (Rattus norvegicus [10]): inactive; fold change (FC) (Rattus norvegicus [12]): 3; Activity (Rattus norvegicus [14]): inactive
Cc1ccc2[nH]c(=O)n(C3CCN(C4CCOCC4)CC3)c2c1 | 5.40 | 71 | 92 | 68 | 0.6 | 72 | 4.60 | 6.20 | 8.30 | 6.20 | half-life [16]: 2.6 h
O=c1[nH]c2ccccc2n1C1CCN(CCCOc2ccc(F)cc2)CC1 | < 4.60 |  | 86 |  |  |  | 7.10 | < 4.60 | 6.40 | < 4.60 | pKi [19]: 8.50; pKi (D(2) dopamine receptor): 9.30; pEC50 [20]: 7.30; pKi (D(3) dopamine receptor): 8.90
